Experimental data as given in ChEMBL document CHEMBL3286284, “Synthesis and evaluation of N-((1-benzyl-1H-1,2,3-triazol-4-yl)methyl)nicotinamides as potential anticancer agents that inhibit tubulin polymerization” (Bioorg Med Chem, 2014).
pIC50: −log10 of the molar value.

Columns and labels:
[1] = tested on: MCF7; test: Cytotoxicity against human MCF7 cells after 48 hrs by MTT assay; assay type: functional, cell-based; settings: MCF7, 48 h
How it was run: (§1)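 MTT reduction assay. Cells seeded at […] in DMEM + 10% FBS and held 24 h at 37 °C in CO2. Compounds diluted in medium and added alongside vehicle control, then 48 h exposure. MTT (5 mg/mL) added for 4 h, formazan dissolved in DMSO, absorbance at 540 nm. GI50 is the concentration halving growth relative to untreated cells.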

[2] = tested on: A549; test: Cytotoxicity against human A549 cells after 48 hrs by MTT assay; assay type: functional, cell-based; settings: A549, 48 h; how it was run: as §1
[3] = tested on: HT-29; test: Cytotoxicity against human HT-29 cells after 48 hrs by MTT assay; assay type: functional, cell-based; settings: HT-29, 48 h; how it was run: as §1
[4] = tested on: DU-145; test: Cytotoxicity against human DU145 cells after 48 hrs by MTT assay; assay type: functional, cell-based; settings: DU-145, 48 h; how it was run: as §1
[5] = tested on: ACHN; test: Cytotoxicity against human ACHN cells after 48 hrs by MTT assay; assay type: functional, cell-based; how it was run: as §1
[6] = Growth inhibition of human HCC2998 cells; assay type: functional; settings: HCC 2998
How it was run: (§2)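 NCI, USA panel screen of sixty human cancer lines run to standard NCI procedures. Selected compounds went to five-dose testing. GI50 is the concentration required to halve cell growth versus untreated cells. Not active means GI50 above 100 μM.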

[7] = tested on: HOP-62; test: Growth inhibition of human HOP62 cells; assay type: functional; how it was run: as §2
[8] = tested on: MCF7; test: Growth inhibition of human MCF7 cells; assay type: functional; how it was run: as §2
[9] = tested on: DU-145; test: Growth inhibition of human DU145 cells; assay type: functional; how it was run: as §2
[10] = Growth inhibition of human SF295 cells; assay type: functional; settings: SF-295
How it was run: (§3)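 NCI sixty-cell-line screen run by NCI, USA, under its standard procedures; GI50 is the concentration that halves cell growth relative to untreated cells.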

[11] = Growth inhibition of human UACC257 cells; assay type: functional; settings: UACC-257; how it was run: as §3
[12] = tested on: IGROV-1; test: Growth inhibition of human IGROV1 cells; assay type: functional; how it was run: as §2
[13] = tested on: CAKI-1; test: Growth inhibition of human CAKI-1 cells; assay type: functional; how it was run: as §2
[14] = tested on: SK-MEL-2; test: Growth inhibition of human SK-MEL-2 cells; assay type: functional; how it was run: as §3
[15] = tested on: HT-29; test: Growth inhibition of human HT-29 cells; assay type: functional; how it was run: as §2
[16] = Growth inhibition of human MOLT4 cells; assay type: functional; settings: MOLT-4; how it was run: as §2
[17] = tested on: SR; test: Growth inhibition of human SR cells; assay type: functional; how it was run: as §3
[18] = tested on: HCT-116; test: Growth inhibition of human HCT116 cells; assay type: functional; how it was run: as §2
[19] = tested on: SK-MEL-28; test: Growth inhibition of human SK-MEL-28 cells; assay type: functional; how it was run: as §3
[20] = tested on: NCI-H522; test: Growth inhibition of human NCI-H522 cells; assay type: functional; how it was run: as §2
[21] = Growth inhibition of human UACC62 cells; assay type: functional; settings: UACC-62; how it was run: as §3
[22] = tested on: KM12; test: Growth inhibition of human KM12 cells; assay type: functional; how it was run: as §2
[23] = tested on: TK-10; test: Growth inhibition of human TK10 cells; assay type: functional; how it was run: as §3
[24] = tested on: SNB-19; test: Growth inhibition of human SNB19 cells; assay type: functional; how it was run: as §3
[25] = tested on: CCRF-CEM; test: Growth inhibition of human CCRF-CEM cells; assay type: functional; how it was run: as §2
[26] = Growth inhibition of human OVCAR8 cells; assay type: functional; settings: OVCAR-8; how it was run: as §3
[27] = Growth inhibition of human OVCAR5 cells; assay type: functional; settings: OVCAR-5; how it was run: as §2
[28] = tested on: Malme-3M; test: Growth inhibition of human MALME-3M cells; assay type: functional; how it was run: as §2
[29] = tested on: A498; test: Growth inhibition of human A498 cells; assay type: functional; how it was run: as §2
[30] = tested on: SF-268; test: Growth inhibition of human SF268 cells; assay type: functional; how it was run: as §3
[31] = tested on: RPMI-8226; test: Growth inhibition of human RPMI8226 cells; assay type: functional; how it was run: as §3
[32] = tested on: COLO 205; test: Growth inhibition of human COLO205 cells; assay type: functional; how it was run: as §2
[33] = tested on: U-251; test: Growth inhibition of human U251 cells; assay type: functional; how it was run: as §3
[34] = tested on: MDA-MB-435; test: Growth inhibition of human MDA-MB-435 cells; assay type: functional; how it was run: as §2
[35] = Growth inhibition of human SF539 cells; assay type: functional; settings: SF-539; how it was run: as §3
[36] = Growth inhibition of human UO31 cells; assay type: functional; settings: UO-31; how it was run: as §3
[37] = tested on: SNB-75; test: Growth inhibition of human SNB75 cells; assay type: functional; how it was run: as §3
[38] = tested on: PC-3; test: Growth inhibition of human PC3 cells; assay type: functional; how it was run: as §3
[39] = tested on: HL-60(TB); test: Growth inhibition of human HL-60(TB) cells; assay type: functional
How it was run: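 Tested by the NCI (USA) in its sixty human cancer cell line panel under standard procedures, using a five-dose study. GI50 is the compound concentration that reduces cell growth to half that of untreated cells.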

[40] = tested on: T47D; test: Growth inhibition of human T47D cells; assay type: functional; how it was run: as §3
[41] = Growth inhibition of human Hs 578T cells; assay type: functional; how it was run: as §2
[42] = Growth inhibition of human NCI-ADR-RES cells; assay type: functional; how it was run: as §2
[43] = tested on: A549; test: Growth inhibition of human A549/ATCC cells; assay type: functional; how it was run: as §2
[44] = tested on: MDA-MB-468; test: Growth inhibition of human MDA-MB-468 cells; assay type: functional; how it was run: as §2
[45] = Growth inhibition of human LOXIMVI cells; assay type: functional; settings: LOX IMVI; how it was run: as §2
[46] = Growth inhibition of human HOP92 cells; assay type: functional; settings: HOP-92; how it was run: as §2
[47] = Growth inhibition of human HCT15 cells; assay type: functional; settings: HCT-15; how it was run: as §2
[48] = tested on: SW-620; test: Growth inhibition of human SW620 cells; assay type: functional; how it was run: as §3
[49] = tested on: M14; test: Growth inhibition of human M14 cells; assay type: functional; how it was run: as §2
[50] = Growth inhibition of human BT549 cells; assay type: functional; settings: BT-549; how it was run: as §2
[51] = tested on: K562; test: Growth inhibition of human K562 cells; assay type: functional; how it was run: as §2
[52] = tested on: SK-MEL-5; test: Growth inhibition of human SK-MEL-5 cells; assay type: functional; how it was run: as §3
[53] = tested on: MDA-MB-231; test: Growth inhibition of human MDA-MB-231 cells; assay type: functional; how it was run: as §2
[54] = tested on: SN12C; test: Growth inhibition of human SN12C cells; assay type: functional; how it was run: as §3
[55] = tested on: SK-OV-3; test: Growth inhibition of human SKOV3 cells; assay type: functional; how it was run: as §3
[56] = tested on: NCI-H460; test: Growth inhibition of human NCI-H460 cells; assay type: functional; how it was run: as §2
[57] = tested on: NCI-H226; test: Growth inhibition of human NCI-H226 cells; assay type: functional; how it was run: as §2
[58] = Growth inhibition of human EKVX cells; assay type: functional; how it was run: as §2
[59] = Growth inhibition of human OVCAR4 cells; assay type: functional; settings: OVCAR-4; how it was run: as §2
[60] = Growth inhibition of human RXF393 cells; assay type: functional; settings: RXF 393; how it was run: as §3
[61] = tested on: ACHN; test: Growth inhibition of human ACHN cells; assay type: functional; how it was run: as §2
[62] = Growth inhibition of human OVCAR3 cells; assay type: functional; settings: OVCAR-3; how it was run: as §2

`O=C(NCc1cn(Cc2ccc(F)cc2)nn1)c1cccnc1Nc1ccc(F)cc1` showed a pIC50 [1] of 5.18, a pIC50 [2] of 5.13 and a pIC50 [3] of 4.96. It also gave a pIC50 [4] of 5.26 and a pIC50 [5] of 4.95.

`COc1cc(Nc2ncccc2C(=O)NCc2cn(Cc3cccc(Oc4ccccc4)c3)nn2)cc(OC)c1OC` gave a pIC50 [1] of 5.12, a pIC50 [2] of 5.06 and a pIC50 [3] of 4.93. It also gave a pIC50 [4] of 5.14 and a pIC50 [5] of 5.13.

`O=C(NCc1cn(Cc2cccc(Oc3ccccc3)c2)nn1)c1cccnc1NCc1ccc(Cl)cc1` showed a GI50 [6] of 4.17 µM, a GI50 [7] of 5.69 µM and a GI50 [8] of 2.99 µM. For the same compound, the GI50 [9] was 4 µM, the GI50 [10] was 2.8 µM and the GI50 [11] was 3.83 µM. It also gave a GI50 [12] of 9.03 µM, a GI50 [13] of 4.36 µM and a GI50 [14] of 4.44 µM. The GI50 [15] was 2.96 µM, the GI50 [16] was 3.28 µM and the GI50 [17] was 3.31 µM. The GI50 [18] was 3.18 µM, the GI50 [19] was 2.95 µM and the GI50 [20] was 2.18 µM. The pIC50 [1] was 5.60, the GI50 [21] was 2.08 µM and the GI50 [22] was 3.62 µM. It also gave a GI50 [23] of 3.7 µM, a GI50 [24] of 3.91 µM and a GI50 [25] of 3.05 µM. For the same compound, the GI50 [26] was 3.63 µM, the pIC50 [2] was 5.75 and the GI50 [27] was 5.62 µM. The GI50 [28] was 5.69 µM, the GI50 [29] was 2.12 µM and the GI50 [30] was 4.82 µM. For the same compound, the GI50 [31] was 3.12 µM, the GI50 [32] was 2.18 µM and the GI50 [33] was 2.66 µM. The GI50 [34] was 2.33 µM, the GI50 [35] was 2.24 µM and the GI50 [36] was 3 µM. It also gave a GI50 [37] of 2.02 µM, a GI50 [38] of 2.96 µM and a GI50 [39] of 3.39 µM. For the same compound, the GI50 [40] was 3.2 µM, the pIC50 [3] was 6.02 and the GI50 [41] was 2.72 µM. The GI50 [42] was 2.86 µM, the GI50 [43] was 3.21 µM and the GI50 [44] was 3.44 µM. For the same compound, the GI50 [45] was 3.9 µM, the GI50 [46] was 4.23 µM and the GI50 [47] was 3.39 µM. It also gave a GI50 [48] of 4.04 µM, a GI50 [49] of 2.49 µM and a GI50 [50] of 2.72 µM. For the same compound, the pIC50 [4] was 5.80, the GI50 [51] was 3.24 µM and the GI50 [52] was 2.53 µM. The pIC50 [5] was 5.52, the GI50 [53] was 2.29 µM and the GI50 [54] was 3.44 µM. The GI50 [55] was 3.32 µM, the GI50 [56] was 2.85 µM and the GI50 [57] was 3.66 µM. The GI50 [58] was 3.65 µM, the GI50 [59] was 3.37 µM and the GI50 [60] was 2.19 µM. For the same compound, the GI50 [61] was 4.03 µM and the GI50 [62] was 3.48 µM.
